Results from different studies.
Protocols differ between the studies behind these lines.
ALOX5: Polyunsaturated fatty acid 5-lipoxygenase (ALOX5, Homo sapiens, UniProt P09917)
dxs: dxs (Pseudomonas aeruginosa, UniProt Q9KGU7)
ACE: Angiotensin-converting enzyme (ACE, Oryctolagus cuniculus, UniProt P12822)

SMILES	target	assay	conditions	quantity	value
C=CCOc1ccc(C(=O)/C=C/c2cccc(F)c2)c(OS(C)(=O)=O)c1I	ALOX5	enzyme activity, inhibitor		IC50	34.6 µM
Cn1c(=O)n(CCCCN2CCC3(CC2)OCc2ccccc23)c2ccccc21	Sodium-dependent serotonin transporter (Slc6a4, Rattus norvegicus, UniProt P31652)	ligand displacement, radioligand	cell membranes	Ki	2.83 µM
CC(=O)P(=O)(O)OCCc1cn([C@H](Cc2ccccc2)C(=O)O)nn1	dxs	enzyme activity, inhibitor		Ki	2.6 µM
N[C@@H](Cc1c[nH]cn1)C(=O)N[C@@H](CC(=O)O)C(=O)N[C@@H](CS)C(=O)N[C@@H](Cc1ccccc1)C(=O)O	ACE	enzyme activity, inhibitor		IC50	4.5 µM
C=CCOc1ccc(C(=O)/C=C/c2ccc(OC)cc2)c(OS(C)(=O)=O)c1I	ALOX5	enzyme activity, inhibitor		IC50	38.3 µM
CCCCOP(=O)(O)C(C)=O	dxs	enzyme activity, inhibitor		Ki	1.84 µM
CC(C)C[C@H](N)C(=O)N[C@@H](Cc1c[nH]c2ccccc12)C(=O)N[C@@H](CC(=O)O)C(=O)N1CCC[C@H]1C(=O)N1CCC[C@H]1C(=O)N[C@@H](CCC(=O)O)C(=O)NCC(=O)N[C@@H](C)C(=O)N1CCC[C@H]1C(=O)O	ACE	enzyme activity, inhibitor		IC50	207 µM
COc1cc2c(cc1OC)CN(CCc1ccc(NC(=O)c3cccc4c(=O)c5cccc(OC)c5[nH]c34)cc1)CC2	Mu-type opioid receptor (OPRM1, Homo sapiens, UniProt P35372)	cell-free assay		Ki	> 10 µM
CCN1CCN(Cc2ccc(Nc3ncc(F)c(-c4cc(F)c5nc6n(c5c4)[C@H](C)CCC6)n3)nc2)CC1	Multidrug and toxin extrusion protein 2 (SLC47A2, Homo sapiens, UniProt Q86VL8)	enzyme activity, inhibitor		IC50	0.0654 µM
CCCCOc1cc(C(=O)NCCN(CC)CC)c2ccccc2n1	PKD2L1 (Homo sapiens, UniProt Q9P0L9, F549I)	ion current, inhibitor, patch clamp		IC50	76.2 µM
COC(=O)C1=CO[C@@H](O[C@@H]2O[C@H](CO)[C@@H](O)[C@H](O)[C@H]2O)[C@@H]2C(CO)=CC[C@H]12	Cystathionine beta-synthase (CBS, Homo sapiens, UniProt P35520)	binding, MST		Kd	38.4 µM
COc1ccc(CCCCC(=O)C(F)(F)C(F)(F)F)cc1	Cytosolic phospholipase A2 (PLA2G4A, Homo sapiens, UniProt P47712)	enzyme activity, inhibitor		IC50	26.2 µM
N=C(N)NCCC[C@H](NC(=O)[C@H](Cc1ccccc1)NC(=O)[C@@H]1CCCN1C(=O)[C@H](CO)NC(=O)[C@@H]1CCCN1C(=O)[C@@H](N)Cc1ccccc1)C(=O)O	ACE	enzyme activity, inhibitor		IC50	81.3 µM
